The results in this text go back to ChEMBL document CHEMBL3739344, “A novel class of negative allosteric modulators of NMDA receptor function” (Bioorg Med Chem Lett, 2015).

The target in series [1] is Glutamate NMDA receptor; Grin1/Grin2b (Rattus norvegicus, UniProt P35439+Q00960). In words: Negative allosteric modulation of rat GluN1a/GluN2B receptor expressed in Xenopus laevis oocytes assessed as suppression of 100 uM glutamate and 30 uM glycine induced-current by voltage clamp recording method. The class given is cell-based. The gist of the method: (§1)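 Rat GluN1-1a cRNA co-injected with GluN2A, 2B, 2C or 2D cRNA into Xenopus oocytes; expression 1–3 days at 16–19 °C. Two-electrode voltage clamp. Currents evoked by 100 µM glutamate plus 30 µM glycine, alone and then with rising inhibitor concentrations. […] 4–17 oocytes from ≥2 frogs.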

Series [2] deals with T1, Ionotropic glutamate receptor NMDA 1/2D (Rattus norvegicus) (UniProt P35439+Q62645). In words: Negative allosteric modulation of rat GluN1a/GluN2D receptor expressed in Xenopus laevis oocytes assessed as suppression of 100 uM glutamate and 30 uM glycine induced-current at saturating compound level by voltage clamp recording method. The class given is cell-based. The gist of the method:
as §1

The nature of series [3]: Solubility of compound in TEVC electrophysiological solution at 3.25 to 100 uM by nephelometric method. The class given is physicochemical. The gist of the method:
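Nephelometry measuring forward light scattering of each compound at 3.25–100 µM in TEVC recording solution. Maximum solubility taken as the intersection point of a linear segmental regression. Mean of n = 2 in quadruplicate.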

For series [4], the target named is Ionotropic glutamate receptor NMDA 1/2D (Rattus norvegicus, UniProt P35439+Q62645). The series can be described thus: Negative allosteric modulation of rat GluN1a/GluN2D receptor expressed in Xenopus laevis oocytes assessed as suppression of 100 uM glutamate and 30 uM glycine induced-current by voltage clamp recording method. The class given is cell-based. The gist of the method:
as §1

Series [5] deals with T2, Glutamate NMDA receptor; Grin1/Grin2a (Rattus norvegicus) (UniProt P35439+Q00959). The series can be described thus: Negative allosteric modulation of rat GluN1a/GluN2A receptor expressed in Xenopus laevis oocytes assessed as suppression of 100 uM glutamate and 30 uM glycine induced-current at saturating compound level by voltage clamp recording method. The class given is cell-based. The gist of the method:
as §1

Series [6] addresses Glutamate NMDA receptor; Grin1/Grin2a (Rattus norvegicus, UniProt P35439+Q00959). The series can be described thus: Negative allosteric modulation of rat GluN1a/GluN2A receptor expressed in Xenopus laevis oocytes assessed as suppression of 100 uM glutamate and 30 uM glycine glycine induced-current by voltage clamp recording method. The series is classed as cell-based. The gist of the method: as §1

In series [7] the target is T3, Glutamate NMDA receptor; Grin1/Grin2b (Rattus norvegicus) (UniProt P35439+Q00960). The series can be described thus: Negative allosteric modulation of rat GluN1a/GluN2B receptor expressed in Xenopus laevis oocytes assessed as suppression of 100 uM glutamate and 30 uM glycine induced-current at saturating compound level by voltage clamp recording method. The class given is cell-based. The gist of the method:
as §1

Series [8] addresses Glutamate NMDA receptor; Grin1/Grin2c (Rattus norvegicus, UniProt P35439+Q00961). In words: Negative allosteric modulation of rat GluN1a/GluN2C receptor expressed in Xenopus laevis oocytes assessed as suppression of 100 uM glutamate and 30 uM glycine induced-current by voltage clamp recording method. The class given is cell-based. The gist of the method:
as §1

Series [9] addresses T4, Glutamate NMDA receptor; Grin1/Grin2c (Rattus norvegicus) (UniProt P35439+Q00961). The series can be described thus: Negative allosteric modulation of rat GluN1a/GluN2C receptor expressed in Xenopus laevis oocytes assessed as suppression of 100 uM glutamate and 30 uM glycine induced-current at saturating compound level by voltage clamp recording method. The series is classed as cell-based. An outline of the steps: as §1

Series [10] deals with T2, Glutamate NMDA receptor; Grin1/Grin2a (Rattus norvegicus). The series can be described thus: Negative allosteric modulation of rat GluN1a/GluN2A receptor expressed in Xenopus laevis oocytes assessed as suppression of 100 uM glutamate and 30 uM glycine induced-current at 30 uM by voltage clamp recording method. The series is classed as cell-based.
The target of series [11] is T3, Glutamate NMDA receptor; Grin1/Grin2b (Rattus norvegicus). The series can be described thus: Negative allosteric modulation of rat GluN1a/GluN2B receptor expressed in Xenopus laevis oocytes assessed as suppression of 100 uM glutamate and 30 uM glycine induced-current at 30 uM by voltage clamp recording method. The class given is cell-based.
Series [12] has as its target T4, Glutamate NMDA receptor; Grin1/Grin2c (Rattus norvegicus). In words: Negative allosteric modulation of rat GluN1a/GluN2C receptor expressed in Xenopus laevis oocytes assessed as suppression of 100 uM glutamate and 30 uM glycine at 30 uM glycine induced-current by voltage clamp recording method. The series is classed as cell-based.
The target in series [13] is T1, Ionotropic glutamate receptor NMDA 1/2D (Rattus norvegicus). In words: Negative allosteric modulation of rat GluN1a/GluN2D receptor expressed in Xenopus laevis oocytes assessed as suppression of 100 uM glutamate and 30 uM glycine at 30 uM glycine induced-current by voltage clamp recording method. The series is classed as cell-based.

Structures are written as SMILES. In brackets after ≈: the same amount, converted by molar mass.

What is called IC50 is the concentration that gives 50% inhibition. As a reminder, the inhibition is the drop in the measured response relative to a control, in per cent. The term kinetic solubility denotes the concentration staying in solution when a stock, usually in DMSO, is diluted into the medium. On to `COC(=O)c1c(NC(=O)CC2SC(N)=NC2=O)sc2c1CCCC2` (racemic), for which the IC50 in [1] came to 4.2 µM; in [4], 1.1 µM; in series [6], 3.4 µM; in series [8], 1 µM. The inhibition in series [2] is 86%; in series [5] it was 81%; in series [7] it was 86%; in [9], 88%. Besides, the solubility (kinetic) in [3] is 57 µM (≈ 20.9 µg/mL).

Take `COC(=O)c1c(NC(=O)CC2SC(N)=NC2=O)sc2c1CCC(C)C2` (racemic): the IC50 in series [1] was 0.6 µM; in series [4], 0.3 µM; in [6], 0.7 µM; in [8] it was 0.3 µM. For the same compound, the inhibition in series [2] was 94%; in [5], 80%; in series [7], 74%; in [9] it was 95%. The compound further displayed a kinetic solubility in series [3] of 20 µM (≈ 7.63 µg/mL).

In the case of `CCc1cc(C(=O)OC)c(NC(=O)CC2SC(N)=NC2=O)s1` (racemic), the IC50 is 9.3 µM in series [1], 2.6 µM in series [4], 4.8 µM in [6] and 2.5 µM in [8]. The inhibition in series [2] came out at 98%; in series [5], 98%; in series [7], 97%; in series [9], 97%.

As for `CCOC(=O)c1c(NC(=O)CC2SC(=N)NC2=O)sc2c1CCC(F)(F)C2` (racemic), the IC50 in [1] amounted to 8 µM; in [4], 1.5 µM; in series [6] it was 5.2 µM; in series [8], 1.4 µM. The inhibition came to 65% in [2], 84% in [5], 74% in series [7] and 75% in series [9]. The kinetic solubility in series [3] came out at 35 µM (≈ 14.6 µg/mL).

As to `CCOC(=O)c1c(NC(=O)CC2SC(=N)NC2=O)sc2c1CCOC2` (racemic), the half-maximal inhibitory concentration (IC50) in series [1] is 5.6 µM; in series [4], 2.1 µM; in series [6] it was 3 µM; in series [8], 2.9 µM. The inhibition in [2] worked out at 41%; in series [5], 74%; in series [7] it was 69%; in series [9], 59%.

`CCOC(=O)c1c(NC(=O)CC2SC(=N)NC2=O)sc2c1CCC(C)(C)C2` (racemic): the half-maximal inhibitory concentration (IC50) is 9.2 µM in series [1], 8.8 µM in series [4], 16.1 µM in series [6] and 9.3 µM in series [8]. In addition, the inhibition in [2] was determined as 90%; in series [5], 72%; in [7], 44%; in series [9] it was 89%. In series [3], this compound registered a solubility (kinetic) of 37 µM (≈ 15.2 µg/mL).

Consider `CCc1c(C)sc(NC(=O)CC2SC(=N)NC2=O)c1C(=O)OC` (racemic), for which the concentration for half-maximal inhibition (IC50) was found to be 43.8 µM in series [1], 9.1 µM in series [4], 26.8 µM in series [6] and 6.7 µM in series [8]. For the same compound, the inhibition in series [2] worked out at 82%; in series [5], 79%; in [7], 77%; in series [9] it was 85%.

For the compound `CCOC(=O)c1c(NC(=O)CC2SC(=N)NC2=O)sc2c1CCC(CC)C2` (racemic), the IC50 in series [1] amounted to 2.2 µM; in series [4] it was 1.5 µM; in series [6], 3.4 µM; in [8], 0.9 µM. Further, the inhibition in series [2] stood at 73%; in [5] it was 58%; in series [7], 59%; in series [9] it was 80%. This compound also showed a kinetic solubility in series [3] of 73 µM (≈ 29.9 µg/mL).

Consider `CCOC(=O)c1cc(C)sc1NC(=O)CC1SC(=N)NC1=O` (racemic), for which the half-maximal inhibitory concentration (IC50) in series [1] stood at 44.9 µM; in series [4], 12.3 µM; in [6] it was 42.8 µM; in series [8], 11.2 µM. Also, the inhibition in series [2] was found to be 99%; in [5] it was 93%; in series [7], 91%; in series [9], 98%.

Turning to `CCOC(=O)c1cc(CC)sc1NC(=O)CC1SC(=N)NC1=O` (racemic), the half-inhibitory concentration (IC50) in series [1] was 9.7 µM; in series [4] it was 2.6 µM; in series [6], 6.2 µM; in series [8], 3.7 µM. Besides, the inhibition stood at 94% in series [2], 96% in series [5], 96% in series [7] and 97% in [9].

`N#Cc1c(NC(=O)CC2SC(=N)NC2=O)sc2c1CCCC2` (racemic): the inhibition in [2] turned out to be 63%; in series [9] it was 59%. Further, the solubility (kinetic) in series [3] amounted to 36 µM (≈ 12 µg/mL). For the same compound, the values for the IC50 in series [4] and in [8] were 4.3 µM and 2.9 µM, respectively.

As to `CCOC(=O)c1c(NC(=O)CC2SC(=N)NC2=O)sc2c1CCCC2` (racemic), the IC50 in series [1] came to 4.2 µM; in series [4], 0.6 µM; in [6], 2.3 µM; in [8], 1.2 µM. In addition, the inhibition in series [2] amounted to 41%; in series [5] it was 61%; in [7], 35%; in series [9], 53%. The compound further had a solubility (kinetic) in series [3] of 54 µM (≈ 20.6 µg/mL).

Take `COC(=O)c1ccsc1NC(=O)CC1SC(=N)NC1=O` (racemic): the inhibition in series [2] is 99%; in [10], below 25%; in series [11], below 25%; in [9], 100%. Moreover, the half-maximal inhibitory concentration (IC50) amounted to 43.3 µM in [4] and 41 µM in series [8].

Consider `COC(=O)c1c(NC(=O)CC2SC(=N)NC2=O)sc(C)c1C` (racemic), for which the IC50 in [1] is 28.2 µM; in [4], 10.4 µM; in series [6], 22.3 µM; in series [8] it was 9.7 µM. Moreover, the inhibition worked out at 94% in series [2], 88% in series [5], 63% in [7] and 88% in series [9].

In the case of `CCOC(=O)c1c(NC(=O)CC2SC(=N)NC2=O)sc(C)c1C` (racemic), the inhibition is 81% in series [2], 80% in [5], below 25% in series [11] and 77% in series [9]. Further, the IC50 in series [4] stood at 13 µM; in series [6], 30.2 µM; in [8], 8.1 µM.

For `CCOC(=O)c1c(NC(=O)CC2NC(=O)NC2=O)sc2c1CCCC2` (racemic), the inhibition in series [10], in series [12], in series [11] and in series [13] was below 25% each time.

`CCOC(=O)c1c(NC(=O)CC2S/C(=N\C)N(C)C2=O)sc2c1CCCC2` (racemic): the inhibition in [10], in [12], in [11] and in series [13] was below 25% in each case.

As to `CCOC(=O)c1c(NC(=O)CC2SC(=O)NC2=O)sc2c1CCC2` (racemic), the inhibition in series [10], in series [12], in series [11] and in [13] was below 25% in each case.

`CCOC(=O)c1c(NC(=O)CC2SC(=O)NC2=O)sc2c1CCCC2` (racemic): the inhibition in series [10], in [12], in [11] and in series [13] was below 25% in each case.

Regarding `COC(=O)c1c(NC(=O)CC2SC(N)=NC2=O)sc2c1CCC(C(C)(C)C)C2` (racemic), the inhibition in series [10], in series [12], in [11] and in [13] was below 25% throughout.

With `N=C1NC(=O)C(CC(=O)Nc2sc3c(c2C(=O)O)CCCC3)S1` (racemic), the inhibition in series [10], in [12], in [11] and in series [13] was below 25% in each case.
